The text below walks through data of ChEMBL document CHEMBL1145162, “6-aryl-8H-indeno[1,2-d]thiazol-2-ylamines: A1 adenosine receptor agonist allosteric enhancers having improved potency” (J Med Chem, 2005).

Molecules are shown by their SMILES.

Assay [1] deals with T1, Adenosine receptor A1 (Homo sapiens) (UniProt P30542).
T1 sequence (whole entry): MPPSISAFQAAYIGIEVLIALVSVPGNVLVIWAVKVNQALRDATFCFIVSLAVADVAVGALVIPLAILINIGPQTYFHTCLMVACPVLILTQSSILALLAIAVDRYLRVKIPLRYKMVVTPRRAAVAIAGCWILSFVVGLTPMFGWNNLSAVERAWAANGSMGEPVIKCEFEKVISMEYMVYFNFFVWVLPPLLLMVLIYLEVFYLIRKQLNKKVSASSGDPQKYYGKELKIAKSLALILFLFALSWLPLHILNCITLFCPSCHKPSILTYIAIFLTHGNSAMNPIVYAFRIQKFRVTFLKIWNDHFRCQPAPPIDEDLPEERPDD
Briefly: In vitro allosteric enhancer (AE) activity for adenosine A1 receptor maximal score from curve fitting.

Assay [2] has as its target T2, Adenosine receptor A3 (Homo sapiens) (UniProt P0DMS8).
T2 sequence (whole entry): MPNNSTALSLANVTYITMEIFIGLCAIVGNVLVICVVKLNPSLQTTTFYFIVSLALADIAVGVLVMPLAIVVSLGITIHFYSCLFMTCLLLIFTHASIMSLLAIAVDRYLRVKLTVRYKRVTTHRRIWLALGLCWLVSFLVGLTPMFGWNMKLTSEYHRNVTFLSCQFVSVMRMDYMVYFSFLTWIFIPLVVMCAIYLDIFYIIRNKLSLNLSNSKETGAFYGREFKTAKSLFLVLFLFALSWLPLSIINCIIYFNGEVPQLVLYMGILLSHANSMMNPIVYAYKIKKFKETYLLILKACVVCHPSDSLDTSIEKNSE
Put plainly: In vitro allosteric enhancer (AE) activity for adenosine A3 receptor at 50 uM.

In assay [3] the target is T1, Adenosine receptor A1 (Homo sapiens). Briefly: Allosteric enhancer activity against adenosine A1 receptor.
Assay [4] deals with T3, Adenosine receptor A1 (Homo sapiens, UniProt P30542).
T3 sequence (P30542 whole entry): T1 sequence (whole entry)
Put plainly: Antagonist activity against adenosine A1 receptor. The class given is functional. On the set-up: concentration or dose not given beside the values. In outline:
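Equilibrium binding on CHO-K1 hA1AR membranes (15 μg) in 10 mM HEPES pH 7.4, 1 mM EDTA, 1 U/mL adenosine deaminase, 4 nM [3H]CPX. Mixed with an equal volume of 200 μM enhancer in HEPES–10% DMSO; 200 μM NECA for nonspecific binding. Incubated 3 h at room temperature, then filtered.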

The target of assay [5] is T1, Adenosine receptor A1 (Homo sapiens). Put plainly: In vitro allosteric enhancer (AE) activity for adenosine A1 receptor at 50 uM. In outline: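 Single-point screen on membranes from CHO-K1 cells stably expressing hA1AR. Candidate enhancer was added at 50 μM final for 5 min. Dissociation was then started with 8-cyclopentyltheophylline plus GTPγS and run 10 min. Score = % specific agonist binding remaining; two to three assays, each in triplicate.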

Assay [6] concerns the target Adenosine receptor A2a (Homo sapiens) (UniProt P29274). Briefly: In vitro allosteric enhancer (AE) activity for adenosine A2A receptor at 50 uM.

Adenosine receptor A2a (Homo sapiens), sequence (P29274 whole entry): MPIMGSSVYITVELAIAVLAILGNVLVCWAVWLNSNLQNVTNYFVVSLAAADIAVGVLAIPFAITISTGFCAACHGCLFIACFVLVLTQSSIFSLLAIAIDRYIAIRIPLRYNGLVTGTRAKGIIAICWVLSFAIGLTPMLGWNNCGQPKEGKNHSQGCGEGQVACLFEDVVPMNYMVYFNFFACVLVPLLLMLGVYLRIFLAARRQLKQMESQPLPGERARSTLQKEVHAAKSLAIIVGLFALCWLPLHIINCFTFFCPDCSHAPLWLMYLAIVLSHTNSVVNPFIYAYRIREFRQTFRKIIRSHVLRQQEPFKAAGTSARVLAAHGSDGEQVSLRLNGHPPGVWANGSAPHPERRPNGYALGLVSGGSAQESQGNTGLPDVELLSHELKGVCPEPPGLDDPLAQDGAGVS

In the case of `Nc1nc2c(s1)Cc1cc(-c3ccccc3C(F)(F)F)ccc1-2`, the Allosteric enhancer (AE) in assay [1] was 57%. Moreover, the Alloste ic enhan er (AE) in assay [2] turned out to be 6.6%; in assay [5] it was 50.1%; in assay [6], 0%. In addition, in assay [3], the EC50 (as a rule, the midpoint of the concentration-response curve) came out at 5.1 µM. For the same compound, the Inhibition (as a rule, the drop in the measured response relative to a control, in per cent) in assay [4] was over 10%.

On to `Nc1nc2c(s1)Cc1cc(-c3ccccc3[N+](=O)[O-])ccc1-2`, for which the Allosteric enhancer (AE) in assay [1] was 49.7%. The figures for the Alloste ic enhan er (AE) in assay [2], in assay [5] and in assay [6] were 0%, 40.1% and 0%, respectively. In addition, the EC50 in assay [3] came out at 6.3 µM. The compound also returned an Inhibition in assay [4] of 8.3%.

Take `COc1cccc(-c2ccc3c(c2)Cc2sc(N)nc2-3)c1`: the Alloste ic enhan er (AE) in assay [2] amounted to 1.8%; in assay [5], 64%; in assay [6], 0%. In addition, in assay [3], the EC50 is over 10 µM. For the same compound, the Inhibition in assay [4] was 19.3%.

As to `Nc1nc2c(s1)Cc1cc(-c3cccc4ccccc34)ccc1-2`, in assay [1], the Allosteric enhancer (AE) stood at 65.6%. The results for the Alloste ic enhan er (AE) in assay [2], in assay [5] and in assay [6] were 4.2%, 61.2% and 0%, respectively. The concentration for a half-maximal effect (EC50) in assay [3] turned out to be 3 µM. In addition, the Inhibition in assay [4] was over 13%.

`Cc1ccccc1-c1ccc2c(c1)Cc1sc(N)nc1-2`: the Alloste ic enhan er (AE) in assay [2] came to 0%; in assay [5] it was 36.6%; in assay [6], 0%. Moreover, in assay [3], the EC50 was over 10 µM. Moreover, the Inhibition in assay [4] worked out at 34.4%.

`Nc1nc2c(s1)Cc1cc(-c3ccccc3F)ccc1-2`: the Alloste ic enhan er (AE) in assay [2] was 3.6%; in assay [5], 4.9%; in assay [6], 0%. Also, in assay [3], the EC50 is over 10 µM. The Inhibition in assay [4] came to 13.2%.

With `Cc1cc(C)cc(-c2ccc3c(c2)Cc2sc(N)nc2-3)c1`, the results for the Alloste ic enhan er (AE) in assay [2], in assay [5] and in assay [6] were 0%, 10.5% and 0%, respectively. In addition, the EC50 in assay [3] was over 10 µM. The compound further registered an Inhibition in assay [4] of over 8.7%.

Consider `Nc1nc2c(s1)Cc1cc(-c3cccc(Cl)c3)ccc1-2`, for which the Alloste ic enhan er (AE) came out at 1% in assay [2], 22.7% in assay [5] and 0% in assay [6]. Also, in assay [3], the EC50 is over 10 µM. This compound displayed an Inhibition in assay [4] of over 10%.

Turning to `Nc1nc2c(s1)Cc1cc(-c3ccc(Cl)c(Cl)c3)ccc1-2`, in assay [1], the Allosteric enhancer (AE) is 22.6%. The Alloste ic enhan er (AE) came out at 0% in assay [2], 45.3% in assay [5] and 0% in assay [6]. Besides, in assay [3], the EC50 is over 10 µM. In addition, the Inhibition in assay [4] came to 8%.

As for `COc1ccc2cc(-c3ccc4c(c3)Cc3sc(N)nc3-4)ccc2c1`, the figures for the Alloste ic enhan er (AE) in assay [2], in assay [5] and in assay [6] were 0%, 24.4% and 0%, respectively.

In the case of `COc1ccc(-c2ccc3c(c2)Cc2sc(N)nc2-3)c(OC)c1`, the Alloste ic enhan er (AE) in assay [2] was found to be 1.9%; in assay [5], 73%; in assay [6], 0%. The EC50 in assay [3] was over 10 µM. This compound also registered an Inhibition in assay [4] of 16%.

As for `COc1ccc(-c2ccc3c(c2)Cc2sc(N)nc2-3)c(OC)c1OC`, the values for the Alloste ic enhan er (AE) in assay [2], in assay [5] and in assay [6] were 0%, 64.5% and 0.3%, respectively. Moreover, in assay [3], the EC50 was over 10 µM. In assay [4], the Inhibition came out at 18%.

Consider `Nc1nc2c(s1)Cc1cc(-c3ccc4ccccc4c3)ccc1-2`, for which the Alloste ic enhan er (AE) in assay [2] came to 4.5%; in assay [5], 38.6%; in assay [6], 0%. Besides, the EC50 in assay [3] is over 10 µM. In assay [4], this compound had an Inhibition of over 4.2%.

With `Nc1nc2c(s1)Cc1cc(-c3cc4ccccc4o3)ccc1-2`, the values for the Alloste ic enhan er (AE) in assay [2], in assay [5] and in assay [6] were 11.9%, 51% and 0.8%, respectively.

As for `Nc1nc2c(s1)Cc1cc(-c3cccc([N+](=O)[O-])c3)ccc1-2`, the Alloste ic enhan er (AE) in assay [2] worked out at 0%; in assay [5], 13%; in assay [6], 0%. The EC50 in assay [3] is over 10 µM. The compound also gave an Inhibition in assay [4] of 8.3%.

Consider `Nc1nc2c(s1)Cc1cc(-c3ccc(C(F)(F)F)cc3)ccc1-2`, for which the Alloste ic enhan er (AE) came out at 0% in assay [2], 8.9% in assay [5] and 0% in assay [6]. In assay [3], the EC50 is over 10 µM. Moreover, the Inhibition in assay [4] is over 10%.

Consider `Nc1nc2c(s1)Cc1cc(-c3ccccc3Cl)ccc1-2`, for which the Alloste ic enhan er (AE) in assay [2] came to 0%; in assay [5], 36.7%; in assay [6], 0%. The EC50 in assay [3] was over 10 µM. This compound came in with an Inhibition in assay [4] of over 10%.

Regarding `Nc1nc2c(s1)Cc1cc(-c3cccc(F)c3)ccc1-2`, the values for the Alloste ic enhan er (AE) in assay [2], in assay [5] and in assay [6] were 3.6%, 42.8% and 0%, respectively. The EC50 in assay [3] was over 10 µM. The compound further gave an Inhibition in assay [4] of over 10%.

With `COc1ccccc1-c1ccc2c(c1)Cc1sc(N)nc1-2`, the Alloste ic enhan er (AE) worked out at 1% in assay [2], 38% in assay [5] and 0% in assay [6]. The EC50 in assay [3] was over 10 µM. For the same compound, the Inhibition in assay [4] turned out to be 43.5%.

`COc1cc(-c2ccc3c(c2)Cc2sc(N)nc2-3)cc(OC)c1OC`: the Alloste ic enhan er (AE) in assay [2] came out at 0.8%; in assay [5] it was 23.3%; in assay [6], 0%. Further, in assay [3], the EC50 was over 10 µM. In assay [4], this compound registered an Inhibition of 11.8%.

As for `Nc1nc2c(s1)Cc1cc(-c3ccc(O)cc3)ccc1-2`, the results for the Alloste ic enhan er (AE) in assay [2], in assay [5] and in assay [6] were 1%, 4% and 0%, respectively. The EC50 in assay [3] was over 10 µM. The same compound yielded an Inhibition in assay [4] of 36.7%.

Regarding `Nc1nc2c(s1)Cc1cc(-c3ccccc3)ccc1-2`, the Alloste ic enhan er (AE) in assay [2] amounted to 1.6%; in assay [5], 8.2%; in assay [6], 0%. The 50% effective concentration (EC50) in assay [3] was over 10 µM. The Inhibition in assay [4] was over 10%.

`Cc1ccc(-c2ccc3c(c2)Cc2sc(N)nc2-3)cc1C`: the Alloste ic enhan er (AE) in assay [2] was determined as 0%; in assay [5], 52%; in assay [6], 0%. For the same compound, the EC50 in assay [3] is over 10 µM. The Inhibition in assay [4] was determined as 30.1%.

As for `Cc1sc(N)c(C(=O)c2cccc(C(F)(F)F)c2)c1C`, the Alloste ic enhan er (AE) in assay [2] amounted to 5%; in assay [5], 20%; in assay [6], 0%. The EC50 in assay [3] was over 10 µM.

On to `Nc1nc2c(s1)Cc1cc(-c3cccc(O)c3)ccc1-2`, for which the values for the Alloste ic enhan er (AE) in assay [2], in assay [5] and in assay [6] were 1%, 10% and 0%, respectively. The EC50 in assay [3] was over 10 µM. Further, in assay [4], the Inhibition was 36.7%.

As to `Nc1nc2c(s1)Cc1cc(-c3cccs3)ccc1-2`, the Alloste ic enhan er (AE) stood at 1.8% in assay [2], 32% in assay [5] and 0% in assay [6].

Consider `Nc1nc2c(s1)Cc1cc(-c3cccc(C(F)(F)F)c3)ccc1-2`, for which the Alloste ic enhan er (AE) in assay [2] turned out to be 0%; in assay [5], 15.8%; in assay [6], 0%. Moreover, in assay [3], the EC50 was over 10 µM. Also, in assay [4], the Inhibition was over 10%.

On to `Cc1ccc(C)c(-c2ccc3c(c2)Cc2sc(N)nc2-3)c1`, for which the Allosteric enhancer (AE) in assay [1] was 51%. The Alloste ic enhan er (AE) in assay [2] was 0%; in assay [5], 47.7%; in assay [6], 0%. Besides, in assay [3], the EC50 was 7.3 µM. For the same compound, the Inhibition in assay [4] is over 10%.

Take `Nc1nc2c(s1)Cc1cc(-c3ccsc3)ccc1-2`: the Alloste ic enhan er (AE) in assay [2] came to 3.8%; in assay [5], 68.8%; in assay [6], 0%.

As for `Nc1nc2c(s1)Cc1cc(-c3ccc(F)cc3)ccc1-2`, the Alloste ic enhan er (AE) in assay [2] is 11.8%; in assay [5], 54.4%; in assay [6], 0%. The EC50 in assay [3] is over 10 µM. Also, in assay [4], the Inhibition was over 10%.
